Assay outcomes (PubChem)
Rce1 inh: yeast Rce1p protease inhibitors, primary screen, biochemical, fluorescence, cell-free homogeneous. yeast membranes, quenched prenylated peptide cleavage fluorescence. calls only. 0.27% of 290,000 active;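 active = fall in fluorescence gain of 50% or more versus controls, with final raw signal at or below 3038400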;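 note: plate controls were neutral control wells for no effect and wells lacking membranes for full effect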
Target sequence (Q03530 whole entry, looked up): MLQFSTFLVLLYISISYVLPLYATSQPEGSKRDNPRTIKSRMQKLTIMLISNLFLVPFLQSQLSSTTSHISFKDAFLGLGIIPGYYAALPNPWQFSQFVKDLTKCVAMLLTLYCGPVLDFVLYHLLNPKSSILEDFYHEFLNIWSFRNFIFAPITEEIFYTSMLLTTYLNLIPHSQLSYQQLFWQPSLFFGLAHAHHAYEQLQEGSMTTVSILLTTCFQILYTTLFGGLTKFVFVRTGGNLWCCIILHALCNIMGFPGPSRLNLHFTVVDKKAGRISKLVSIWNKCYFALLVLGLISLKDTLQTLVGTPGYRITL
NadD inh: inhibitors of S. aureus NadD, primary screen, biochemical, colorimetric, uHTS; inhibition, % at 20 µM; Nicotinate-nucleotide adenylyltransferase NadD (Staphylococcus aureus N315); 0.78% of 360,000 active; purified NadD enzyme, colorimetric absorbance read-out; in the data active = inhibition above about 26%
HCV core dimer: inhibitors of HCV core protein dimerization, primary screen, biochemical, TR-FRET, high-throughput; TR-FRET GST/Flag-core106 dimerization, 1536-well; inhibition, % at 5 µM; 0.33% of 300,000 active; AID 1899, 2009;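 active = inhibition above the mean of all tested compounds plus 3 SD, set per screening campaign, cut at about 45% in these data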
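Material: Tagged HCV core106 pair (GST and Flag) | Amount: GST-core106 13.5 nM, Flag-core106 17 nM | Medium: KF-containing HEPES buffer, pH 7.45, DTT, CHAPS, BSA | Reagent: Eu donor and XL665 acceptor anti-tag antibodies | Schedule: 4 h at 22.5 °C | Technique: Time-resolved FRET, ex 340 nm, em 617 and 671 nm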
Pemphigus Ab inh: inhibitors of pemphigus antibody binding to DSG3, primary screen, biochemical, bead-based, flow cytometry, scFv-GFP | Desmoglein-3 (Homo sapiens), P32926 | DSG3-coupled beads, scFv-anti-DSG3-GFP binding; active compounds read low | binding (percent of control), % at 10 µM | 0.48% of 310,000 active | AID 588358, 2011;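 active = binding more than 3 SD below its plate's average and above zero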;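 note: hits lower antibody fragment binding to DSG3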
TbMetRS inhib: T. brucei MetRS inhibitors, primary screen, biochemical, luminescence. AID 624268, 2012. inhibition, % at 11.9 µM. 0.4% of 360,000 active. methionyl-tRNA synthetase (Trypanosoma brucei brucei). purified T. brucei MetRS, ATP depletion, Kinase-Glo luminescence;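 active = inhibition above a per-plate cutoff of the control wells' mean inhibition plus 3 SD, cut at about 5.5% in these data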;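 note: 0% = DMSO wells median and 100% = median of wells with control inhibitor compound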
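Assay system: T. brucei methionyl-tRNA synthetase, purified | Medium: HEPES buffer with MgCl2, KCl, DTT, spermine, BSA, pyrophosphatase | Compound: 11.9 µM single point | Incubation: 15 min enzyme-compound preincubation, 2 h reaction, 10 min detection, 25 °C | Measured by: Kinase-Glo luciferase luminescence reporting remaining unconsumed ATP | Measure: % inhibition normalized to control-well medians | Replication: Singlicate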
* hit, by the source's call; i = inactive; ? = inconclusive; . = no result given; + = active, no number. Shown are actives, neighbours in structure and some others; about 1.9% of the full set was active somewhere.

SMILES	Rce1 inh	NadD inh	HCV core dimer	Pemphigus Ab inh	TbMetRS inhib
O=C(Nc1cccc(C(F)(F)F)c1)c1ccc2nc(-c3ccco3)c(-c3ccco3)nc2c1	i	64.6*	74.0*	86.0	-1.3
C=CCn1c(=NC(=O)c2cc(Cl)sc2Cl)sc2cc(S(N)(=O)=O)ccc21	i	17.0	-39.6	125.3	-0.3
O=C(CN1C(=O)NC2(CCCC2)C1=O)OCc1cc(=O)n2cc(Br)ccc2n1	i	2.7	18.5	64.8*	0.0
CCOC(=O)c1sc(N=NC2=C(O)CCCC2=O)c(C(=O)OCC)c1C	i	37.5*	21.7	82.5	0.1
CCN(CC)c1ccc(/C=N/NC(=O)C(O)(c2ccccc2)c2ccccc2)o1	+	.	36.3	.	.
Cc1ccc2nc(-c3ccccc3)c(Cc3cccc(Cl)c3)n2c1	.	0.6	.	.	-0.1
C=CCN1CCN(C(=O)c2ccc3c(c2)OCO3)CC1	i	6.3	-3.1	?	-0.1
N#CC(=C=[N-])c1nc2ccccc2nc1-[n+]1cccc(NC(=O)c2cccs2)c1	i	7.4	-8.6	50.9*	-0.1
O=C(Nc1ccc(-c2nnc3n2CCCCC3)cc1)c1cnccn1	i	-2.1	.	101.8	-1.7
Cc1cc2cc(CN(Cc3cccs3)C(=S)NCC3CCCO3)c(=O)[nH]c2cc1C (configuration not stated)	i	1.8	8.3	103.7	0.2
CC(C)C(C(=O)O)N1C(=O)/C(=C/c2cccn2C)SC1=S (configuration not stated)	.	-4.8	-1.1	97.1	0.6
Cc1nn(Cc2noc(C(=O)NCC3CCCO3)n2)c(C)c1Br (configuration not stated)	i	1.9	-7.4	98.6	0.5
Cc1ccc(C)c(OCC(=O)N/N=C/c2c(C)nn(-c3ccccc3)c2Cl)c1	i	.	10.0	.	.
CC1(C)NC(=O)N(CC(=O)OCc2cc(=O)n3cc(Br)ccc3n2)C1=O	.	-0.3	-0.1	103.3	-0.1
CCn1cc(Cl)c(C(=O)N2N=C(c3ccc4ccccc4c3)CC2c2ccccc2O)n1 (configuration not stated)	i	35.0*	6.8	95.9	-0.8
O=C(Cc1coc2ccc3ccccc3c12)N1CCN(c2ncccn2)CC1	i	6.9	53.1*	103.1	-0.1
COc1ccc(NC(=O)c2cc3c(COC(C)=O)cnc(C)c3oc2=Nc2cccc(C(=O)O)c2)c(OC)c1	i	3.2	3.2	66.0*	-1.6
C/C(=N/Nc1ccc(C(=O)c2c(C)cc3ccccn23)cc1[N+](=O)[O-])c1ccc(O)cc1	.	31.6*	.	76.9	-0.6
CCOC(=O)c1c(-c2ccc(C)o2)csc1NC(=O)CSc1nncs1	i	3.2	12.6	104.6	-0.2
O=C(C1=C[C@@H](C2CC2)C[C@@H](OCc2ccc(CO)cc2)O1)N1CCN(Cc2ccccc2)CC1	+	1.3	0.8	98.6	-0.6
O=C(N/N=C/c1ccc2ncccc2c1)c1cc(-c2cccs2)nc2ccccc12	i	20.5	19.5	70.1*	0.4
O=c1[nH]c(=O)n(Cc2ccccc2)c2nc(-c3ccc(Oc4ccc(F)cc4)c([N+](=O)[O-])c3)n(CCO)c12	i	21.4	9.0	96.0	-0.1
CCOC(=O)c1c(NS(=O)(=O)c2ccc(Br)cc2)sc2c1CCC2	i	22.1	69.7*	100.6	-0.4
CCOC(=O)N1CCN(C(=O)CSc2nc(-c3cccc(C)c3)ns2)CC1	i	2.9	0.0	100.3	-1.3
CCOc1ccc(S(=O)(=O)Nc2ccc(C(=O)N/N=C(\C)c3ccc(-n4ccnc4)cc3)cc2)cc1	i	41.5*	9.3	101.6	-0.8
SMILES	Rce1 inh	NadD inh	HCV core dimer	Pemphigus Ab inh	TbMetRS inhib
COc1cc(OC)c(OC)cc1/C=N/Nc1ncnc2c1[nH]c1ccccc12	i	-10.2	-12.3	102.4	0.9
COc1ccc(NC(=O)CO/N=C(\C)c2cccs2)cc1	i	0.8	10.1	89.8	-0.5
Cc1cccc(N2CCN(C(=O)CSc3ccsc3[N+](=O)[O-])CC2C)c1 (configuration not stated)	i	4.7	57.0*	94.7	-0.4
O=C(O)C1Nc2c(O)cccc2C2C=CCC12 (configuration not stated)	.	40.4*	50.5*	83.0*	0.1
CCC[n+]1c(C)sc2c3c(ccc21)CCCC3	i	44.5*	1.8	.	-0.6
CCOc1ccc(Nc2ccc(N)c(S(=O)(=O)O)c2)cc1	.	10.0	.	114.6	-0.2
O=C(O)C1Nc2ccc(Br)cc2C2C=CCC12 (configuration not stated)	i	31.5*	23.4	107.1	-0.2
COCCn1c(-c2ccc(SC)cc2)nc2c1c(=O)[nH]c(=O)n2CC(C)C	?	-3.0	5.5	115.3	0.6
O=C(CN1C(=O)/C(=C/c2ccco2)SC1=S)NC1CCS(=O)(=O)C1 (configuration not stated)	i	10.9	-4.0	-6.6*	3.9
CCOc1cc(/C=N/Nc2nc(-c3cccc(S(=O)(=O)N4CCCC4)c3)cs2)ccc1O	i	44.9*	22.4	88.2	-2.2
C/C(=N\NC(=O)CSc1nc(C)cc(C)n1)c1cccc([N+](=O)[O-])c1	i	2.2	-2.8	65.7*	-0.6
C=CCC1CCCCC12NC(=O)N(c1ccccc1)N2 (configuration not stated)	i	3.9	-1.4	106.4	-0.4
CCCOC(=O)c1ccc(NC(=O)C(=O)NCC2CCCO2)cc1 (configuration not stated)	i	0.9	4.9	81.3	-1.0
O=C(COC(=O)c1ccccc1Nc1cccc(C(F)(F)F)c1)NCc1ccco1	i	16.0	64.2*	106.3	0.1
CCOC(=O)C1Nc2ccc(Br)cc2C2C=CCC12 (configuration not stated)	i	27.2	50.2*	107.2	-2.1
Cc1cccc(N/N=C2/COC(C)(C)CC2=O)c1	i	5.1	5.5	93.9	0.3
CCOc1ccc(-c2nc(N)ncc2Oc2ccccc2Br)c(O)c1	i	4.3	-5.8	23.3*	-0.3
O=C(COc1ccc(S(=O)(=O)NC2CCCC2)cc1)NCC1CCCO1 (configuration not stated)	i	-7.2	0.9	100.9	-0.8
CC(C)(C)N(Cc1ccccc1)C(=O)COC(=O)[C@@H]1CCCN1C(=O)c1cccs1	i	-1.9	2.8	99.5	-0.5
Cc1ccnc(NS(=O)(=O)c2ccccc2)n1	i	3.4	-1.3	100.4	-0.4
CCn1c(/N=C/c2ccc(OC)cc2O)nc2ccccc21	i	-12.1	6.9	102.5	2.5
CCOC(=O)c1[nH]c2cc3c(cc2c1CCCN1C(=O)c2ccccc2C1=O)OCCO3	i	-3.8	7.1	-28.9*	0.2
